According to ChEMBL document CHEMBL5058577, “EUbOPEN Chemogenomics Library 2 (Multiplex)” (2022):

Tested on: U2OS
Test: Multiplex assay against U2OS
Format: toxicity, cell-based
Conditions: human
Outline: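 Per cents of healthy-nucleus cells form the tubulin, mitochondrial-mass and membrane-permeability phenotype values. Live cells were stained at seeding with Hoechst33342, BioTracker Green Microtubule Cytoskeleton Dye, MitoTracker Red and Annexin V Alexa Fluor 680. After compound addition they were imaged on a CQ1 microscope at 37°C and 5% CO2, and CellPathfinder machine-learning gating split them into Hoechst high-intensity objects or normal cells, normal cells into healthy, pyknosed or fragmented nuclei, and pyknosed cells into mitotic or apoptotic.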

[1] = 12 h, 1 µM, compound concentration 1 uM, replicate 1
[2] = 12 h, 1 µM, compound concentration 1 uM, replicate 2
[3] = 12 h, 10 µM, compound concentration 10 uM, replicate 1
[4] = 12 h, 10 µM, compound concentration 10 uM, replicate 2
[5] = 24 h, 1 µM, compound concentration 1 uM, replicate 1
[6] = 24 h, 1 µM, compound concentration 1 uM, replicate 2
[7] = 24 h, 10 µM, compound concentration 10 uM, replicate 1
[8] = 24 h, 10 µM, compound concentration 10 uM, replicate 2
[9] = 48 h, 1 µM, compound concentration 1 uM, replicate 1
[10] = 48 h, 1 µM, compound concentration 1 uM, replicate 2
[11] = 48 h, 10 µM, compound concentration 10 uM, replicate 1
[12] = 48 h, 10 µM, compound concentration 10 uM, replicate 2

CCc1cc2cc(NS(=O)(=O)c3ccc(C#N)cc3)ccc2n(CC)c1=O
Population Apoptotic (%) [1]: 88%
Population Fragmented Nuclei (%) [1]: 30%
Population Healthy Nuclei (%) [1]: 60%
Population Hoechst High Intensity Objects (%) [1]: 3%
Population Membrane Permeable-Phenotype (%) [1]: 4%
Population Mitochondria Different-Phenotype (%) [1]: 2%
Population Mitotic Cells (%) [1]: 11%
Population Normal (%) [1]: 96%
Population Pyknosed Nuclei (%) [1]: 9%
Population Tubulin-Different-Phenotype (%) [1]: 2%
Total Cell Count [1]: 286
Population Apoptotic (%) [2]: 100%
Population Fragmented Nuclei (%) [2]: 26%
Population Healthy Nuclei (%) [2]: 70%
Population Hoechst High Intensity Objects (%) [2]: 1%
Population Membrane Permeable-Phenotype (%) [2]: 8%
Population Mitotic Cells (%) [2]: 0%
Population Normal (%) [2]: 98%
Population Pyknosed Nuclei (%) [2]: 3%
Population Tubulin-Different-Phenotype (%) [2]: 7%
Total Cell Count [2]: 113
Population Apoptotic (%) [3]: 66%
Population Fragmented Nuclei (%) [3]: 28%
Population Healthy Nuclei (%) [3]: 64%
Population Hoechst High Intensity Objects (%) [3]: 2%
Population Membrane Permeable-Phenotype (%) [3]: 9%
Population Mitochondria Different-Phenotype (%) [3]: 3%
Population Mitotic Cells (%) [3]: 33%
Population Normal (%) [3]: 97%
Population Pyknosed Nuclei (%) [3]: 6%
Population Tubulin-Different-Phenotype (%) [3]: 4%
Total Cell Count [3]: 220
Population Apoptotic (%) [4]: 87%
Population Fragmented Nuclei (%) [4]: 13%
Population Healthy Nuclei (%) [4]: 80%
Population Membrane Permeable-Phenotype (%) [4]: 6%
Population Mitotic Cells (%) [4]: 12%
Population Pyknosed Nuclei (%) [4]: 5%
Total Cell Count [4]: 139
Population Apoptotic (%) [5]: 85%
Population Fragmented Nuclei (%) [5]: 29%
Population Healthy Nuclei (%) [5]: 61%
Population Hoechst High Intensity Objects (%) [5]: 2%
Population Membrane Permeable-Phenotype (%) [5]: 9%
Population Mitochondria Different-Phenotype (%) [5]: 2%
Population Mitotic Cells (%) [5]: 14%
Population Normal (%) [5]: 97%
Population Pyknosed Nuclei (%) [5]: 8%
Population Tubulin-Different-Phenotype (%) [5]: 6%
Total Cell Count [5]: 335
Population Apoptotic (%) [6]: 88%
Population Fragmented Nuclei (%) [6]: 16%
Population Healthy Nuclei (%) [6]: 75%
Population Hoechst High Intensity Objects (%) [6]: 1%
Population Membrane Permeable-Phenotype (%) [6]: 7%
Population Mitochondria Different-Phenotype (%) [6]: 7%
Population Mitotic Cells (%) [6]: 11%
Population Normal (%) [6]: 98%
Population Pyknosed Nuclei (%) [6]: 7%
Population Tubulin-Different-Phenotype (%) [6]: 3%
Total Cell Count [6]: 126
Population Apoptotic (%) [7]: 95%
Population Fragmented Nuclei (%) [7]: 23%
Population Healthy Nuclei (%) [7]: 67%
Population Hoechst High Intensity Objects (%) [7]: 3%
Population Membrane Permeable-Phenotype (%) [7]: 4%
Population Mitochondria Different-Phenotype (%) [7]: 2%
Population Mitotic Cells (%) [7]: 4%
Population Normal (%) [7]: 96%
Population Pyknosed Nuclei (%) [7]: 9%
Population Tubulin-Different-Phenotype (%) [7]: 1%
Total Cell Count [7]: 263
Population Apoptotic (%) [8]: 80%
Population Fragmented Nuclei (%) [8]: 14%
Population Healthy Nuclei (%) [8]: 79%
Population Membrane Permeable-Phenotype (%) [8]: 6%
Population Mitotic Cells (%) [8]: 20%
Population Pyknosed Nuclei (%) [8]: 6%
Population Tubulin-Different-Phenotype (%) [8]: 2%
Total Cell Count [8]: 159
Population Apoptotic (%) [9]: 89%
Population Fragmented Nuclei (%) [9]: 21%
Population Healthy Nuclei (%) [9]: 70%
Population Hoechst High Intensity Objects (%) [9]: 2%
Population Membrane Permeable-Phenotype (%) [9]: 6%
Population Mitochondria Different-Phenotype (%) [9]: 3%
Population Mitotic Cells (%) [9]: 10%
Population Normal (%) [9]: 97%
Population Pyknosed Nuclei (%) [9]: 8%
Population Tubulin-Different-Phenotype (%) [9]: 2%
Total Cell Count [9]: 450
Population Apoptotic (%) [10]: 84%
Population Fragmented Nuclei (%) [10]: 19%
Population Healthy Nuclei (%) [10]: 73%
Population Hoechst High Intensity Objects (%) [10]: 3%
Population Mitochondria Different-Phenotype (%) [10]: 5%
Population Mitotic Cells (%) [10]: 15%
Population Normal (%) [10]: 96%
Population Pyknosed Nuclei (%) [10]: 6%
Population Tubulin-Different-Phenotype (%) [10]: 3%
Total Cell Count [10]: 192
Population Apoptotic (%) [11]: 88%
Population Fragmented Nuclei (%) [11]: 18%
Population Healthy Nuclei (%) [11]: 72%
Population Hoechst High Intensity Objects (%) [11]: 3%
Population Membrane Permeable-Phenotype (%) [11]: 6%
Population Mitochondria Different-Phenotype (%) [11]: 2%
Population Mitotic Cells (%) [11]: 11%
Population Normal (%) [11]: 96%
Population Pyknosed Nuclei (%) [11]: 9%
Population Tubulin-Different-Phenotype (%) [11]: 3%
Total Cell Count [11]: 387
Population Apoptotic (%) [12]: 96%
Population Fragmented Nuclei (%) [12]: 15%
Population Healthy Nuclei (%) [12]: 73%
Population Hoechst High Intensity Objects (%) [12]: 2%
Population Membrane Permeable-Phenotype (%) [12]: 8%
Population Mitochondria Different-Phenotype (%) [12]: 3%
Population Mitotic Cells (%) [12]: 3%
Population Normal (%) [12]: 97%
Population Pyknosed Nuclei (%) [12]: 11%
Population Tubulin-Different-Phenotype (%) [12]: 7%
Total Cell Count [12]: 248
